Where a SMILES comes first, the peptide text is derived from it. [ ]: non-standard residue; d: D form. The star is where a group is joined. X1 = COc1cccc2c1C(=O)c1c(O)c3c(c(O)c1C2=O)C[C@@](O)(/C(C)=N/OCC(=O)*)C[C@@H]3O[C@H]1C[C@H](N)[C@H](O)[C@H](C)O1; Phe(4-Cl) = N[C@@H](Cc1ccc(Cl)cc1)C(=O)O
What was measured:
HT-29 [1] = assay: Cytostatic activity against human HT-29 cells preincubated for 24 hrs under serum free condition followed by compound washout and further incubation for 48 hrs in presence of serum by MTT assay; assay type: functional, cell-based
Outline: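 HT-29 cells were exposed to the compound for 24 h, washed, and kept a further 48 h. Viability was read by MTT. Absorbances were normalized to untreated controls and fitted by nonlinear regression to dose-response curves to give IC50.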

[2] = Drug uptake in human HT-29 cells at 100 uM incubated for 3 hrs by flow cytometry; assay type: ADME, cell-based; conditions: ht-29, 3 h
Outline: (§1)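 HT-29 cells were exposed to 100 µM conjugate for 3 h. Flow cytometry recorded the percentage of Dau-positive cells and the mean fluorescence intensity, in duplicate.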

[3] = Retention time of the compound using 0.1% TFA in water and 0.1% TFA in acetonitrile-water (80:20 v/v) as eluents by RP-HPLC analysis; assay type: physicochemical
Outline: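 Analytical RP-HPLC. Eluent A was 0.1% TFA in water and eluent B was 0.1% TFA in acetonitrile-water (80:20, v/v). Gradient: 0% B held to 5 min, then to 90% B at 50 min. Flow 1 mL/min, detection at 220 nm. The column was a Phenomenex Aeris Peptide XB-C18 (250×4.6 mm, 3.6 μm) or a Nucleosil C18 (5 μm, 100 Å, 250×4.6 mm), depending on the conjugate series.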

[4] = Drug uptake in human HT-29 cells assessed as increase in fluorescence intensity at 6.25 to 100 uM incubated for 3 hrs by flow cytometry; assay type: ADME, cell-based; conditions: ht-29, 3 h
Outline: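 HT-29 cells were incubated for 3 h with conjugates at 6.25–100 µM. Cellular uptake of Dau fluorescence was measured by flow cytometry, in duplicate.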

[5] = Drug metabolism in rat liver lysosomes homogenate assessed as increase in Dau = Aoa-Leu-OH metabolite formation at 0.05 ug/ul after 1 hr by LC-MS analysis; assay type: ADME, subcellular, Lysosome; conditions: tissue homogenate
Outline: (§2)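 Conjugates and rat liver lysosomal homogenate were each used at 0.05 µg/µL. Samples were taken at 0, 1, 3, 6 and 24 h. Metabolites were identified by LC-MS on a C18 column with a formic acid/acetonitrile gradient.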

[6] = Stability in serum free medium at 30 uM incubated for 3 hrs by LC/MS analysis
Outline: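 Conjugates (30 μM) were incubated at 37 °C in serum-free medium. Samples were taken at 0 and 3 h, quenched with acetic acid, lyophilised, desalted on C18 spin columns and analysed by LC-MS.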

[7] = Solubility of compound; assay type: physicochemical
[8] = Stability in 2.5% fetal bovine serum containing medium at 30 uM measured after 24 hrs by LC/MS analysis; assay type: ADME, cell-free, Bos taurus; conditions: cattle
Outline: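 Conjugates (30 μM) were incubated at 37 °C in medium containing 2.5% FBS. Samples were taken at 0, 3, 6 and 24 h, quenched with acetic acid, lyophilised, desalted on C18 spin columns and analysed by LC-MS. Cleavage products were identified by mass.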

HT-29 [9] = assay: Cytotoxicity against human HT-29 cells assessed as reduction in cell viability by measuring decrease in fluorescence intensity at 100 uM incubated for 3 hrs by flow cytometry; assay type: cell-based; conditions: ht-29, 3 h
[10] = Drug metabolism in rat liver lysosomes homogenate assessed as Dau-containing metabolite formation at 0.05 ug/ul after 24 hrs by LC-MS analysis; assay type: ADME, subcellular, Lysosome; conditions: tissue homogenate; outline: as §2
[11] = Drug uptake in human HT-29 cells assessed as increase in fluorescence intensity at 25 uM incubated for 3 hrs by flow cytometry; assay type: ADME, cell-based; conditions: ht-29, 3 h
[12] = Drug uptake in human HT-29 cells at 100 uM incubated for 3 hrs by flow cytometry relative to control; assay type: ADME, cell-based; conditions: ht-29, 3 h; outline: as §1

IC50 (HT-29 [1]) [µM]	Drug uptake [2]	Retention time [3] [min]	Drug uptake [4]	Drug metabolism [5]	solubility [7]	Stability [8]	Drug metabolism [10]	Drug uptake [11]	Drug uptake [12] [%]	SMILES	Stability [6]	Activity (HT-29 [9])
3.6		31.3 to 34	Active	Metabolite_Detected	Soluble	Stable	Metabolite_Detected			COc1cccc2c1C(=O)c1c(O)c3c(c(O)c1C2=O)C[C@@](O)(/C(C)=N/OCC(=O)N[C@@H](CC(C)C)C(=O)N[C@@H](CCCNC(=N)N)C(=O)N[C@@H](CCCNC(=N)N)C(=O)N[C@@H](Cc1ccc(O)cc1)C(=O)N[C@H](C(=O)N[C@@H](Cc1cnc[nH]1)C(=O)N[C@@H](CC(C)C)C(=O)N[C@@H](Cc1ccc(Cl)cc1)C(=O)N[C@@H](Cc1ccc(O)cc1)C(=O)N[C@@H](C)C(=O)N[C@H](C(N)=O)[C@@H](C)O)C(C)C)C[C@@H]3O[C@H]1C[C@H](N)[C@H](O)[C@H](C)O1 (X1-LRRYVHL[Phe(4-Cl)]YAT-NH2)	Stable	Toxic
3.2		30.7 to 32.3	Active	Metabolite_Detected	Soluble	Stable	Metabolite_Detected			COc1cccc2c1C(=O)c1c(O)c3c(c(O)c1C2=O)C[C@@](O)(/C(C)=N/OCC(=O)N[C@@H](CC(C)C)C(=O)N[C@@H](CCCNC(=N)N)C(=O)N[C@@H](CCCNC(=N)N)C(=O)N[C@@H](Cc1ccc(O)cc1)C(=O)N[C@H](C(=O)N[C@@H](Cc1cnc[nH]1)C(=O)N[C@@H](CC(C)C)C(=O)N[C@@H](Cc1ccccc1)C(=O)N[C@@H](Cc1ccc(O)cc1)C(=O)N[C@@H](CC(C)C)C(=O)N[C@H](C(N)=O)[C@@H](C)O)C(C)C)C[C@@H]3O[C@H]1C[C@H](N)[C@H](O)[C@H](C)O1 (X1-LRRYVHLFYLT-NH2)	Stable	

Further lines, the compound ahead of its results:

SMILES	IC50 (HT-29 [1]) [µM]	Drug uptake [2]	Retention time [3] [min]	Drug uptake [4]	Drug metabolism [5]	solubility [7]	Stability [8]	Drug metabolism [10]	Drug uptake [11]	Drug uptake [12] [%]	Stability [6]	Activity (HT-29 [9])
COc1cccc2c1C(=O)c1c(O)c3c(c(O)c1C2=O)C[C@@](O)(/C(C)=N/OCC(=O)N[C@@H](CC(C)C)C(=O)N[C@@H](CCCNC(=N)N)C(=O)N[C@@H](CCCNC(=N)N)C(=O)N[C@@H](Cc1ccc(O)cc1)C(=O)N[C@H](C(=O)N[C@@H](Cc1cnc[nH]1)C(=O)N[C@@H](C)C(=O)NCC(=O)N[C@@H](Cc1ccc(O)cc1)C(=O)N[C@@H](C)C(=O)N[C@H](C(N)=O)[C@@H](C)O)C(C)C)C[C@@H]3O[C@H]1C[C@H](N)[C@H](O)[C@H](C)O1 (X1-LRRYVHAGYAT-NH2)	> 100	Active	27.2 to 29.9									
COc1cccc2c1C(=O)c1c(O)c3c(c(O)c1C2=O)C[C@@](O)(/C(C)=N/OCC(=O)N[C@@H](CC(C)C)C(=O)N[C@@H](CCCNC(=N)N)C(=O)N[C@@H](CCCNC(=N)N)C(=O)N[C@@H](Cc1ccc(O)cc1)C(=O)N[C@H](C(=O)N[C@@H](Cc1cnc[nH]1)C(=O)N[C@@H](CC(C)C)C(=O)NCC(=O)N[C@@H](Cc1ccc(O)cc1)C(=O)N[C@@H](C)C(=O)N[C@@H](C)C(N)=O)C(C)C)C[C@@H]3O[C@H]1C[C@H](N)[C@H](O)[C@H](C)O1 (X1-LRRYVHLGYAA-NH2)	70.9	Active	28 to 30.7									
COc1cccc2c1C(=O)c1c(O)c3c(c(O)c1C2=O)C[C@@](O)(/C(C)=N/OCC(=O)N[C@@H](CC(C)C)C(=O)N[C@@H](CCCNC(=N)N)C(=O)N[C@@H](CCCNC(=N)N)C(=O)N[C@@H](Cc1ccc(O)cc1)C(=O)N[C@H](C(=O)N[C@@H](C)C(=O)N[C@@H](CC(C)C)C(=O)NCC(=O)N[C@@H](Cc1ccc(O)cc1)C(=O)N[C@@H](C)C(=O)N[C@H](C(N)=O)[C@@H](C)O)C(C)C)C[C@@H]3O[C@H]1C[C@H](N)[C@H](O)[C@H](C)O1 (X1-LRRYVALGYAT-NH2)	36.8	Active	29 to 31.7									
COc1cccc2c1C(=O)c1c(O)c3c(c(O)c1C2=O)C[C@@](O)(/C(C)=N/OCC(=O)N[C@@H](CC(C)C)C(=O)N[C@@H](CCCNC(=N)N)C(=O)N[C@@H](CCCNC(=N)N)C(=O)N[C@@H](Cc1ccc(O)cc1)C(=O)N[C@H](C(=O)N[C@@H](Cc1cnc[nH]1)C(=O)N[C@@H](CC(C)C)C(=O)NCC(=O)N[C@@H](C)C(=O)N[C@@H](C)C(=O)N[C@H](C(N)=O)[C@@H](C)O)C(C)C)C[C@@H]3O[C@H]1C[C@H](N)[C@H](O)[C@H](C)O1 (X1-LRRYVHLGAAT-NH2)	> 100	Active	27.4 to 30.1									
COc1cccc2c1C(=O)c1c(O)c3c(c(O)c1C2=O)C[C@@](O)(/C(C)=N/OCC(=O)N[C@@H](CC(C)C)C(=O)N[C@@H](CCCNC(=N)N)C(=O)N[C@@H](CCCNC(=N)N)C(=O)N[C@@H](Cc1ccc(O)cc1)C(=O)N[C@H](C(=O)N[C@@H](Cc1cnc[nH]1)C(=O)N[C@@H](CC(C)C)C(=O)N[C@@H](C)C(=O)N[C@@H](Cc1ccc(O)cc1)C(=O)N[C@@H](C)C(=O)N[C@H](C(N)=O)[C@@H](C)O)C(C)C)C[C@@H]3O[C@H]1C[C@H](N)[C@H](O)[C@H](C)O1 (X1-LRRYVHLAYAT-NH2)	24.1 to 27.9		28.6 to 31.3				Stable		Active	80	Stable	
COc1cccc2c1C(=O)c1c(O)c3c(c(O)c1C2=O)C[C@@](O)(/C(C)=N/OCC(=O)N[C@@H](CC(C)C)C(=O)N[C@@H](CCCNC(=N)N)C(=O)N[C@@H](CCCNC(=N)N)C(=O)N[C@@H](Cc1ccc(O)cc1)C(=O)N[C@@H](C)C(=O)N[C@@H](Cc1cnc[nH]1)C(=O)N[C@@H](CC(C)C)C(=O)NCC(=O)N[C@@H](Cc1ccc(O)cc1)C(=O)N[C@@H](C)C(=O)N[C@H](C(N)=O)[C@@H](C)O)C[C@@H]3O[C@H]1C[C@H](N)[C@H](O)[C@H](C)O1 (X1-LRRYAHLGYAT-NH2)	> 100	Active	27.7 to 30.4									
